Test results taken from ChEMBL document CHEMBL1122284, “Aromatic retinoic acid analogues. 2. Synthesis and pharmacological activity” (1983).

Key:
[1] = system: Cricetinae gen. sp.; assay: Total cultures(6) versus active (5) at 10e-9 M conc. in hamster tracheal organ culture assay (TOC); format: functional, Trachea
Summary of the method: (§1)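 Tracheas from Syrian golden hamsters kept on a vitamin A deficient diet from birth to 30–32 days old. Cultured serum-free (CMRL 1066 with insulin, hydrocortisone, glutamine, antibiotics), one explant per dish, 50% O2/45% N2/5% CO2, 36 °C, rocked. 3 days without retinoid, then 7 days with retinoid, medium renewed three times. Histology on day 10. Active means keratin/keratohyaline granules absent. Usually duplicate, 6–7 tracheas per concentration.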

[2] = target: T1, Ornithine decarboxylase (Mus musculus) (UniProt P00860); assay: Percent inhibition of the induction of ornithine decarboxylase at 1.7 nmol in mouse dorsal epidermis (ODC assay); format: functional
T1 sequence (whole entry): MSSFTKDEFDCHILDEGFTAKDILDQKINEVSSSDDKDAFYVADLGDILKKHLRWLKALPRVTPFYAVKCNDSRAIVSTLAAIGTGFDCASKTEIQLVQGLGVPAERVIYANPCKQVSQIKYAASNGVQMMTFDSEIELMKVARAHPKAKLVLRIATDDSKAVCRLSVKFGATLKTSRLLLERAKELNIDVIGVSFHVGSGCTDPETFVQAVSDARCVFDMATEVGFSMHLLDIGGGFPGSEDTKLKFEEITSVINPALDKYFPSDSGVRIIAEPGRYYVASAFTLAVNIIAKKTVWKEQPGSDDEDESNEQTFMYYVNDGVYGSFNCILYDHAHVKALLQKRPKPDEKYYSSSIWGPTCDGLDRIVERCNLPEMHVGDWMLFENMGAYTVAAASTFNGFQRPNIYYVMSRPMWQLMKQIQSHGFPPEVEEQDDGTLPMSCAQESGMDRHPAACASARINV

[3] = system: Cricetinae gen. sp.; assay: Total cultures(6) versus active (3) at 10e-10 M conc. in hamster tracheal organ culture assay (TOC); format: functional, Trachea; summary of the method: as §1
[4] = system: Cricetinae gen. sp.; assay: Total cultures(6) versus active (1) at 10e-11 M conc. in hamster tracheal organ culture assay (TOC); format: functional, Trachea; summary of the method: as §1
[5] = system: Cricetinae gen. sp.; assay: Relative potency with respect to retinoic acid in hamster tracheal organ culture assay (TOC); format: functional, Cricetulus griseus, Trachea
[6] = target: T1, Ornithine decarboxylase (Mus musculus); assay: Percent inhibition of the induction of ornithine decarboxylase at 17 nmol dose in mouse dorsal epidermis (ODC assay); format: functional
[7] = system: Cricetinae gen. sp.; assay: ED50 of retinoid required to effect reversal of keratinization; format: functional; summary of the method: as §1
[8] = system: Cricetinae gen. sp.; assay: Total cultures(14) versus active (5) at 10e-10 M conc. in hamster tracheal organ culture assay (TOC); format: functional, Trachea; summary of the method: as §1
[9] = system: Cricetinae gen. sp.; assay: Total cultures(14) versus active (6) at 10e-9 M conc. in hamster tracheal organ culture assay (TOC); format: functional, Trachea; summary of the method: as §1
[10] = system: Cricetinae gen. sp.; assay: Total cultures(13) versus active (11) at 10e-8 M conc. in hamster tracheal organ culture assay (TOC); format: functional, Trachea; summary of the method: as §1
[11] = target: T1, Ornithine decarboxylase (Mus musculus); assay: Percent inhibition of the induction of ornithine decarboxylase at 170 nmol in mouse dorsal epidermis (ODC assay); format: functional
[12] = system: Cricetinae gen. sp.; assay: Total cultures(5) versus active(13) at 10e-10 M conc. in hamster tracheal organ culture assay (TOC); format: functional, Trachea; summary of the method: as §1
[13] = system: Cricetinae gen. sp.; assay: Total cultures(12) versus active(13) at 10e-9 M conc. in hamster tracheal organ culture assay (TOC); format: functional, Trachea; summary of the method: as §1
[14] = system: Cricetinae gen. sp.; assay: Total cultures(13) versus active(13) at 10e-8 M conc. in hamster tracheal organ culture assay (TOC); format: functional, Trachea; summary of the method: as §1
[15] = system: Cricetinae gen. sp.; assay: Total cultures (1)versus active(6) at 10e-11 M conc. in hamster tracheal organ culture assay (TOC); format: functional, Trachea; summary of the method: as §1
[16] = system: Cricetinae gen. sp.; assay: Total cultures(9) versus active(14) at 10e-10 M conc. in hamster tracheal organ culture assay (TOC); format: functional, Trachea; summary of the method: as §1
[17] = system: Cricetinae gen. sp.; assay: Total cultures(6) versus active(6) at 10e-8 M conc. in hamster tracheal organ culture assay (TOC); format: functional, Trachea; summary of the method: as §1
[18] = system: Cricetinae gen. sp.; assay: Total cultures(11) versus active(13) at 10e-9 M conc. in hamster tracheal organ culture assay (TOC); format: functional, Trachea; summary of the method: as §1
[19] = system: Cricetinae gen. sp.; assay: Total cultures(3) versus active(11) at 10e-10 M conc. in hamster tracheal organ culture assay (TOC); format: functional, Trachea; summary of the method: as §1
[20] = system: Cricetinae gen. sp.; assay: Total cultures(12) versus active(12) at 10e-9 M conc. in hamster tracheal organ culture assay (TOC); format: functional, Trachea; summary of the method: as §1
[21] = system: Cricetinae gen. sp.; assay: Total cultures(0) versus active(6) at 10e-11 M conc. in hamster tracheal organ culture assay (TOC); format: functional, Trachea; summary of the method: as §1
[22] = system: Cricetinae gen. sp.; assay: Total cultures (13) versus active (4) at 10e-10 M conc. in hamster tracheal organ culture assay (TOC); format: functional, Trachea; summary of the method: as §1
[23] = system: Cricetinae gen. sp.; assay: Total cultures(11) versus active (5) at 10e-8 M conc. in hamster tracheal organ culture assay (TOC); format: functional, Trachea; summary of the method: as §1
[24] = system: Cricetinae gen. sp.; assay: Total cultures(13) versus active (5) at 10e-9 M conc. in hamster tracheal organ culture assay (TOC); format: functional, Trachea; summary of the method: as §1
[25] = system: Cricetinae gen. sp.; assay: Total cultures(4) versus active(13) at 10e-10 M conc. in hamster tracheal organ culture assay (TOC); format: functional, Trachea; summary of the method: as §1
[26] = system: Cricetinae gen. sp.; assay: Total cultures(0) versus active(7) at 10e-11 M conc. in hamster tracheal organ culture assay (TOC); format: functional, Trachea; summary of the method: as §1
[27] = system: Cricetinae gen. sp.; assay: Total cultures(13) versus active(13) at 10e-9 M conc. in hamster tracheal organ culture assay (TOC); format: functional, Trachea; summary of the method: as §1

Row | Structure (SMILES) | inhibition of control [2] [%] | inhibition of control [6] [%] | Relative activity [5] | ED50 [7] [pM] | Active/total cultures [17] [%] | other results
1 | CCOC(=O)c1ccc(/C=C(C)\C=C\C2=C(C)CCCC2(C)C)s1 | 35 | 76 | 0.3 | 20 |  | Active/total cultures [8]: 36%; Active/total cultures [9]: 43%; Active/total cultures [10]: 85%
2 | CC1=C(/C=C/C(C)=C(\F)c2ccc(C(=O)O)cc2)C(C)(C)CCC1 | 70 | 80 | 3 | 20 |  | Active/total cultures [12]: 38%; Active/total cultures [13]: 92%; Active/total cultures [14]: 100%
3 | CCOC(=O)c1ccc(/C=C(C)/C=C/C2=C(C)CCCC2(C)C)c(F)c1 | 8 | 46 | 5 | 6 | 100 | Active/total cultures [15]: 17%; Active/total cultures [16]: 64%; Active/total cultures [18]: 85%
4 | CCOC(=O)c1ccc(/C=C(C)/C=C/C2=C(C)CCCC2(C)C)cc1 |  | 80 | 1 | 6 | 100 | Active/total cultures [25]: 31%; Active/total cultures [26]: 0%; Active/total cultures [27]: 100%

Continued, in another order:

Row | inhibition of control [2] [%] | inhibition of control [6] [%] | Structure (SMILES) | Relative activity [5] | ED50 [7] [pM] | Active/total cultures [17] [%] | other results
5 | 9 | 37 | COc1cc(C(=O)O)ccc1/C=C(C)/C=C/C1=C(C)CCCC1(C)C | 3 | 10 |  | Active/total cultures [1]: 83%; Active/total cultures [3]: 50%; Active/total cultures [4]: 17%
6 | 62 | 69 | CC1=C(/C=C/C(C)=C/c2ccc(C(=O)O)cc2)C(C)(C)CCC1 | 2 |  |  | inhibition of control [11]: 87%
7 | 37 | 78 | CC1=C(/C=C/C(C)=C/c2ccc(C(=O)O)cc2F)C(C)(C)CCC1 | 5 | 6 | 100 | Active/total cultures [19]: 27%; Active/total cultures [20]: 100%; Active/total cultures [21]: 0%
8 | 7 | 5 | CC1=C(/C=C/C(C)=C/c2ccc(C(=O)O)o2)C(C)(C)CCC1 | <<0.1 | 20 |  | Active/total cultures [22]: 31%; Active/total cultures [23]: 45%; Active/total cultures [24]: 38%
